Paper PMC6085501 (EBioMedicine, 2018)
One block for each molecule: values may come before it.

Columns and labels:
[1] = molecular target: Glucose regulated protein 78 kDa (GRP78), recombinant protein immobilised for SPR (UniProt P11021); assay: SPR
[2] = system: human HBT 3477 breast cancer; settings: 250 μg/mouse, nude mice; cited from earlier work
HUVECs = assay: Cell Death Detection ELISA; type: cell-based, human; settings: 100 μM, 24 h
Method in brief: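 HUVECs (passages 5–10) seeded at 1–1.5 × 10^4 cells/well and pre-starved 3 h in 2% FBS medium. Co-treated with 100 μM test peptide plus 15 ng/ml VEGF for 24 h. Apoptosis read as cytoplasmic histone-associated DNA fragments by photometric ELISA at 405 nm. Fold change taken against VEGF-only cells set as 1. Mean ± SEM, at least three independent experiments, ANOVA.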

Cell-surface GRP78 = settings: ISM protein as ligand of cell-surface GRP78; cited from earlier work

Chain of UniProt P11021 (P11021 19-654): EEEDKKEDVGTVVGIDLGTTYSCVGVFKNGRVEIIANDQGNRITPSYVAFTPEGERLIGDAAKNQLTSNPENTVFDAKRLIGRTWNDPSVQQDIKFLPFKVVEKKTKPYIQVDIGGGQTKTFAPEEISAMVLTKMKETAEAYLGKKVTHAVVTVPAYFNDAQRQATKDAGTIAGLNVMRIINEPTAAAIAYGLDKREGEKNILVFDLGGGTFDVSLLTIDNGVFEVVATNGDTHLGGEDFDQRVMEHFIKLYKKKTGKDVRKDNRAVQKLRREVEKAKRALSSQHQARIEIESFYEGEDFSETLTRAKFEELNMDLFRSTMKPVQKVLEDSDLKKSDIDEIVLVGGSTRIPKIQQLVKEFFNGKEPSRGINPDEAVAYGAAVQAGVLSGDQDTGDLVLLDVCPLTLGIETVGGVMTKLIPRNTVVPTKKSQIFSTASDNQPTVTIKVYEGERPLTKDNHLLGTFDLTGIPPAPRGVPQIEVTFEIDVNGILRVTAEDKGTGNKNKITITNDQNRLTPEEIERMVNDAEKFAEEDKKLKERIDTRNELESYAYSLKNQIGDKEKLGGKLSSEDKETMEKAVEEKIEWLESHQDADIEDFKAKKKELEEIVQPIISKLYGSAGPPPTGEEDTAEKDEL

- Kd [1]: 211 µM
Molecule: BC71, cyclic peptide c[(bA)(k)RKD(2-D-Nal)]

Molecule: cilengitide
- suppression of tumor growth as single agent [2]: ineffective

Molecule: cyclo(KRAAF) [GR35]
- proapoptotic activity towards HUVECs (in words) (HUVECs): significantly reduced its proapoptotic activity

Molecule: cyclo(KRKDF) [GR16]
- apoptosis, relative fold change (HUVECs; HUVECs, Cell Death Detection ELISA, Fig. 1a legend): over 1.4

B1: ISM: secreted proapoptotic protein, high-affinity ligand of cell-surface GRP78 (protein, UniProt B1AKI9 30-464, looked up)
Isthmin-1: ADGPDAAAGNASQAQLQNNLNVGSDTTSETSFSLSKEAPREHLDHQAAHQPFPRPRFRQETGHPSLQRDFPRSFLLDLPNFPDLSKADINGQNPNIQVTIEVVDGPDSEADKDQHPENKPSWSVPSPDWRAWWQRSLSLARANSGDQDYKYDSTSDDSNFLNPPRGWDHTAPGHRTFETKDQPEYDSTDGEGDWSLWSVCSVTCGNGNQKRTRSCGYACTATESRTCDRPNCPGIEDTFRTAATEVSLLAGSEEFNATKLFEVDTDSCERWMSCKSEFLKKYMHKVMNDLPSCPCSYPTEVAYSTADIFDRIKRKDFRWKDASGPKEKLEIYKPTARYCIRSMLSLESTTLAAQHCCYGDNMQLITRGKGAGTPNLISTEFSAELHYKVDVLPWIICKGDWSRYNEARPPNNGQKCTESPSDEDYIKQFQEAREY
- Kd (Cell-surface GRP78): 0.0086 µM
